According to PMC9486669 (Veterinary and Animal Science, 2022):
Values after ≈ are worked out from the molar mass of the structure shown. Values joined by “and” are separate entries in the source; they are usually repeats but may differ in a detail not shown here. Equal entries are not always repeated. “Also recorded” adds a separate entry of the source.

Legend:
FMO [1] = test: FMO-dependent metabolism: BZ N-oxidase activity in sheep liver microsomes; assay type: in vitro ADME
Caenorhabditis elegans = conditions: read-out: LC50 (mortality); in vitro; ref Abdel-Rahman et al., 2013; cited from earlier work
[2] = rats, cited from earlier work
[3] = test system: Teladorsagia circumcincta; conditions: in vitro; ref Helal et al., 2020; cited from earlier work
[4] = GNL plasma levels after yeast-encapsulated GNL in the FEC trial; assay type: in vivo, Corriedale lambs; conditions: lambs; yeast-encapsulated GNL 100 mg/kg oral, four doses every 24 h
[5] = assay type: in vivo, Corriedale lambs; conditions: lambs
Haemonchus contortus [6] = test: Fecal egg count reduction in lambs infected with resistant H. contortus; assay type: in vivo
Summary of the method: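 Corriedale lambs artificially infected with a resistant H. contortus isolate received yeast-encapsulated test compound, 100 mg/kg orally, as four doses every 24 h. Faeces were sampled on days −1, 7 and 14, and epg was counted by modified McMaster (sensitivity 10 epg). FECR was calculated per McKenna from arithmetic mean epg: day −1 (T1) versus days 7 and 14 (T2).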

Haemonchus contortus [7] = conditions: in vitro; ref Helal et al., 2020; cited from earlier work
[8] = test system: Ancylostoma ceylanicum and Trichuris muris; conditions: encapsulated monoterpene, in vitro; ref Mirza et al., 2020; cited from earlier work
Trichostrongylus axei = conditions: in vitro; ref Helal et al., 2020; cited from earlier work
ruminal incubations = conditions: ref Miró et al., 2020b; cited from earlier work
sheep liver microsomes = conditions: ref Miró et al. 2020b, 2020c; cited from earlier work
FMO [9] = conditions: sheep liver microsomes, ref Miró et al. 2020b, 2020c; cited from earlier work
[10] = ref Miró et al., 2020b; cited from earlier work
[11] = test system: gram-positive and negative bacteria; conditions: ref Nagoor Meeran et al., 2017; cited from earlier work
CYP1A1 = molecular target: T1, CYP1A1 (Ovis aries, UniProt P56591); conditions: sheep liver microsomes, ref Miró et al. 2020b, 2020c; cited from earlier work
T1 sequence (P56591 1-519): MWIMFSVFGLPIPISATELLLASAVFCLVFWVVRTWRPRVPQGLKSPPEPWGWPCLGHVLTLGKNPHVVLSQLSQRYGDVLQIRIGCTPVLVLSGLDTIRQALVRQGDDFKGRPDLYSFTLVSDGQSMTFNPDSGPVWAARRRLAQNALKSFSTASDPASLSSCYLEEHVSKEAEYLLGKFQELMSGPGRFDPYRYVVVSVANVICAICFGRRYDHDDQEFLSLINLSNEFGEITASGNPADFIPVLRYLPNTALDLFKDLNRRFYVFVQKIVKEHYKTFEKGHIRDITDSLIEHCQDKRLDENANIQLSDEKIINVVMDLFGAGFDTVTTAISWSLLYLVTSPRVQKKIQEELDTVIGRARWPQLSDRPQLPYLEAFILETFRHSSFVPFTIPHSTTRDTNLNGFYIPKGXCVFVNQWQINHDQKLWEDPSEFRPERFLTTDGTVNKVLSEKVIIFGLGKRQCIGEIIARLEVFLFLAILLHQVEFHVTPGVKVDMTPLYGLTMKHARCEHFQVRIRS

Rhipicephalus microplus = conditions: encapsulated in Saccharomyces cerevisiae; ref da Silva Lima et al., 2017; cited from earlier work

Compound: CC(C)=CCC/C(C)=C/CO [GNL, 3,7-dimethylocta-trans-2,6-dien-1-ol]
- BZ N-oxidase activity, lower compared to absence of GNL (FMO [1]; 0.2 mM GNL): 65.5 ± 13.6%
- BZ N-oxidase activity (FMO pathway), lower compared to absence of GNL (FMO [1]; 2 mM GNL): 84.5 ± 4.84% and 84.5%
- LC50 (Caenorhabditis elegans): 14 µg/mL (≈ 90.8 µM)
- elimination half-life ([2]; intravenous infusion of 12.5 mg, ref Pavan et al. (2018)): about 12 min
- time at which Cmax in the bloodstream was achieved ([2]; oral administration, ref Pavan et al., 2018): 30 min
- reduction of larval motility [3]: 94%
- time of GNL detection in plasma [4]: detected in plasma only at 1 h post-treatment; also recorded: detected in plasma only at 1 h post-administration
- mean GNL plasma concentration expressed ([5]; 1 h after second oral dose of GNL 100 mg/kg): 0.02 mM
- mean GNL plasma concentration ([5]; 1 h after second oral dose of GNL 100 mg/kg (emulsion)): 3.04 ± 1.33 µg/mL and 3.04 µg/mL
- effect on fecal egg counts (Haemonchus contortus [6]; 7 and 14 days after first dose, four doses of GNL): did not significantly decrease
- FECR (fecal egg count reduction), in vivo efficacy (Haemonchus contortus [6]; day 14, lambs, GNL 100 mg/kg oral x 4, 95% LCL-UCL 0-82.3): 40.5%
- reduction of larval motility (Haemonchus contortus [7]): 82%
- classification of action [8]: fast acting at a moderately high dose
- reduction of larval motility (Trichostrongylus axei): 90%

Compound: Cc1ccc(C(C)C)c(O)c1 [TML, thymol]
- effect on formation of ABZ from ABZSO (ruminal incubations): completely abolish
- effect on S-oxygenation of ABZ (sheep liver microsomes): delayed
- effect on FMO-dependent metabolism (FMO [9]): inhibited
- effect on systemic exposure of ABZ metabolites [10]: did not improve
- MIC [11]: 150 µg/mL (≈ 999 µM)
- effect on CYP1A1-dependent metabolism (CYP1A1): inhibited

Compound: Cc1ccc(C(C)C)cc1O [carvacrol]
- decrease of LC50 after encapsulation compared to non-encapsulated (Rhipicephalus microplus): 2.5 fold
